iPSC survival up: enhancers of human iPSC single-cell survival | survival enhancement, % at 20 µM | 360,000 compounds, 0.044% hits | hiPSC single-cell survival, ATPlite luminescence; 100% = ROCK inhibitor wells, 0% = DMSO; in the data active means survival enhancement above about 18%;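 further: cells exposed to compounds for 16 hours before the ATP read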
MPTP inh: inhibitors of mitochondrial permeability transition pore; isolated mouse mitochondria, Ca2+ swelling absorbance, 30 min; inhibition, % at 10 µM; 360,000 compounds, 1.4% hits; AID 602449;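 active means inhibition of 50% or more, scaled per plate between neutral and stimulator controls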
UBC13 polyUb: inhibitors of human UBC13 polyubiquitin chain formation | AID 485273 | TR-FRET | P61088 | 330,000 compounds, 0.47% hits | inhibition, % at 20 µM; in the data active means inhibition above about 45%, passing the limit was not always enough; inconclusive means no clear call, values can overlap the other calls
Target sequence (P61088 whole entry, looked up): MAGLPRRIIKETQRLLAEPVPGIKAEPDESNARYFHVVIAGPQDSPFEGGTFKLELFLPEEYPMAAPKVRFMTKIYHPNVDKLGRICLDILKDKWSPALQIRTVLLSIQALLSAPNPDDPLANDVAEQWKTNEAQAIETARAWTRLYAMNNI
Exocytosis inh: blocks lytic granule exocytosis; TALL-104 LAMP-1 surface exposure, flow cytometry; cells stimulated with thapsigargin and PMA; inhibition, % at 10 µM; 360,000 compounds, 0.66% hits; AID 651702;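 active means inhibition above about 55%, limit read from the data; inconclusive means no clear call, values can overlap the other calls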
Apaf1 inhib: human Apaf-1 inhibition. O14727. reconstituted apoptosome caspase-3 activity, DEVD-Rh110 fluorescence. inhibition, % at 20 µM. 330,000 compounds, 0.71% hits. AID 489030; active means inhibition of at least 40% at 20 µM
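Material: biochemical Apaf-1 apoptosome reconstitution. Medium: Hepes buffer, pH 7.5. Also added: cytochrome c activation, bis-DEVD rhodamine 110 substrate. Timing: 30 min compound preincubation, 50 min activation, room temperature. Measured by: rhodamine 110 fluorescence at Ex 480/Em 540 nm.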
MIN6 prolif: MIN6 beta-cell proliferation induction | MIN6 cells proliferation, ATPlite luminescence, 48 h; cells starved in 0.2% serum; 100% = growth in 10% serum | proliferation, % at 10 µM | 330,000 compounds, 0.29% hits;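 active means compounds whose signal lies at least 3.5 SD above the mean of all wells on their plate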
Casp3 UBC13 ctr: counter-screen for UBC13 inhibitors: human caspase-3 inhibition; Recombinant caspase-3, Caspase-Glo 3/7 luminescence, 60 min; 1,400 compounds, 4% hits; shares compounds with UBC13 polyUb; inhibition, % at 20 µM;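 active means mean inhibition across replicates above about 26%, limit read from the data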
Target sequence (P42574 whole entry, looked up): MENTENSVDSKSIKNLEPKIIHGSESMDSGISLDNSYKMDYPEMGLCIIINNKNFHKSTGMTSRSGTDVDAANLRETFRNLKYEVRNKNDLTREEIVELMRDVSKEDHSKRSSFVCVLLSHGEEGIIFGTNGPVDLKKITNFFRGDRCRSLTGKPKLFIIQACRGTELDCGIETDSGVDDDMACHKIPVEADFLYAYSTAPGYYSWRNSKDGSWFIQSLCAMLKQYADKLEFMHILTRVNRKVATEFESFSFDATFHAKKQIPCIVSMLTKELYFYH
UBC13 confirm: confirmation of human UBC13 polyubiquitin inhibitors; shares compounds with UBC13 polyUb; UBC13 polyubiquitination, TR-FRET, biochemical; inhibition, % at 10 µM; 1,400 compounds, 68% hits; AID 488859; in the data active means inhibition above about 45%; inconclusive means no clear call, values can overlap the other calls
Of the large screens only hits and unclear results are named; the others gave an inactive call (follow-up assays come after a bar, where shown). This is a sample that favours compounds with a hit; in the whole collection about 3% have one here.

COc1ccc(C(=O)Nn2c(SCC(=O)NC3CCCC3)nc3ccccc3c2=O)cc1	none
CC(=O)Nc1ccc(S(=O)(=O)N2CCN(CC(O)COc3ccc4ccccc4c3)CC2)cc1 (configuration not stated)	UBC13 polyUb 47 | Casp3 UBC13 ctr inactive | UBC13 confirm 49
CNC(C)C(=O)NC(C(=O)NC(C)C(=O)NNc1ccccc1)C(C)C (configuration not stated)	none (no result: UBC13 polyUb, Apaf1 inhib, MIN6 prolif)
OCC[C@@H]1C[C@H](O)[C@@H](O)[C@@]2(OCCCc3cc(Cl)ccc32)O1	none (no result: UBC13 polyUb, Apaf1 inhib, MIN6 prolif)
Cc1cc(C)cc(-n2c(SC(C)C(=O)NCc3ccc4c(c3)OCO4)nc3ccccc3c2=O)c1 (configuration not stated)	none
Cc1cccc(C)c1NC(=O)C(c1ccccc1)N1CCN(c2ccc(F)cc2)CC1 (configuration not stated)	none (no result: UBC13 polyUb, Apaf1 inhib, MIN6 prolif)
CCN1CCN(Cc2ccc(NC(=O)c3cc(NC(=O)c4cncc(-c5ccc(C#N)cc5)c4)cc(OC)c3)cc2C(F)(F)F)CC1	UBC13 polyUb 118, Apaf1 inhib 54 | Casp3 UBC13 ctr inactive | UBC13 confirm 126
Cc1cc(C(=O)NNC(=O)Cc2ccc(Cl)c(Cl)c2)c(C)o1	none
Cc1c(C#N)c2n(c1C)CCCC(=O)N2	none (no result: UBC13 polyUb, Apaf1 inhib, MIN6 prolif)
O=C(NCCN1CCN(c2ccccc2)CC1)c1ccc2c(c1)[nH]c(=S)n1c3ccccc3nc21	UBC13 polyUb 47 | Casp3 UBC13 ctr inactive | UBC13 confirm inconclusive
N#Cc1ccsc1NC(=O)CCc1ccccc1	none
CN(CCO)c1cccc2c1S(=O)(=O)N[C@H](Cc1ccccc1)CO2	none (no result: UBC13 polyUb, Apaf1 inhib, MIN6 prolif)
Cc1ccc(S(=O)(=O)Nc2ccc3c(c2)OCCO3)c(C)c1NS(C)(=O)=O	none
CCCCCn1c(N)c(C#N)c2nc3ccccc3nc21	none
COC(=O)c1c(NC(=O)C(=O)N2CCCC2)sc2c1CC(C)(C)OC2	UBC13 polyUb 48 | Casp3 UBC13 ctr inactive | UBC13 confirm 100
COC(=O)c1c(NC(=O)c2nc3ccccc3s2)sc2c1CCN(C(C)=O)C2	UBC13 polyUb 104 | Casp3 UBC13 ctr inactive | UBC13 confirm 94
O=C(C[n+]1cccc(CNC(=O)c2ccc(OC(F)F)cc2)c1)Nc1ccc(SC(F)F)cc1	UBC13 polyUb 55 | Casp3 UBC13 ctr inactive | UBC13 confirm 102
CN(C)CCCNc1cc(C(C)(C)C)nc2c(-c3ccccc3)cnn12	UBC13 polyUb 66 | Casp3 UBC13 ctr inactive | UBC13 confirm inactive
O=C(CCc1ccccc1)Nc1cccc([N+](=O)[O-])c1	none
CCN(C(=O)COC(=O)c1c(-c2ccccc2)noc1C)c1c(N)n(Cc2ccccc2)c(=O)[nH]c1=O	none
CSCCC(NC(=O)COc1ccccc1)C(=O)N1CCCCC1 (configuration not stated)	none
CCCCNC(=O)c1sc(=S)n2c1[nH]c(=O)c1ccc(C(=O)NCCc3ccc(OC)c(OC)c3)cc12	none
CC(C)(C)c1cc(NCCCn2ccnc2)n2ncc(-c3ccc(Cl)cc3)c2n1	UBC13 polyUb 52 | Casp3 UBC13 ctr inactive | UBC13 confirm 77
COc1ccccc1[C@@H]1C(c2cccc(C)c2)=NN(c2ccccc2)[C@H]1C(=O)N1CCOC1=O	UBC13 polyUb 46 | Casp3 UBC13 ctr inactive | UBC13 confirm 46
COc1cc(-c2cc(=O)c3c(O)c(OC)c(OC)cc3o2)cc(OC)c1O	UBC13 polyUb 49 | Casp3 UBC13 ctr inactive | UBC13 confirm inactive
COc1ccc(-c2sc(NC(C)=O)nc2-c2ccccc2)cc1	none
O=C(CCCN1CCOCC1)c1ccc2c(c1)OCCO2	none
O=C(CCCCCN1C(=O)c2cccc3cccc(c23)C1=O)NCCO	UBC13 polyUb 47 | Casp3 UBC13 ctr inactive | UBC13 confirm inactive
NS(=O)(=O)c1ccc(CCNC(=O)c2cc(-c3ccco3)nc3ccccc23)cc1	UBC13 polyUb 51 | Casp3 UBC13 ctr inactive | UBC13 confirm inactive
CC[C@H](C)[C@@H](NC(=O)O[C@@H]1C(=O)c2cc(OC)ccc2O[C@H]1c1ccc(OC)c(Br)c1)C(=O)OC	UBC13 polyUb 46 | Casp3 UBC13 ctr inactive | UBC13 confirm inconclusive
COc1ccc(C(=O)Nn2c(SCC(=O)NCc3ccccc3)nc3ccccc3c2=O)cc1	UBC13 polyUb 52 | Casp3 UBC13 ctr inactive | UBC13 confirm 58
COC(=O)C1=C(C)N(CC2CC2)C(=NCc2cccc(Cl)c2)N[C@H]1c1ccccc1	UBC13 polyUb 54 | Casp3 UBC13 ctr inactive | UBC13 confirm inactive
COc1ccc(Cl)cc1C(=O)NCCN(C)C	none
O=C1CCC/C=C\C[C@@H](CC(=O)N(CCO)Cc2ccccc2)C(=O)N[C@H](c2ccccc2)CO1	none
O=C(Nc1ccccc1)NC1CCCCCCC1	none
OC[C@@H]1CN(Cc2ccc(-c3ccccc3)cc2)C[C@H](n2cnc3c(N4CCCC4)ncnc32)O1	none (no result: UBC13 polyUb, Apaf1 inhib, MIN6 prolif)
COc1ccc(CNC(=O)C2(CC3CC(c4ccccc4)=NO3)CCN(C(=O)OC(C)(C)C)CC2)cc1 (configuration not stated)	UBC13 polyUb 77 | Casp3 UBC13 ctr inactive | UBC13 confirm inactive
CC1(C)Cc2c(sc(NC(=O)C(=O)N3CCCC3)c2C(N)=O)CO1	UBC13 polyUb 86 | Casp3 UBC13 ctr inactive | UBC13 confirm 105
CC1(C)Cc2c(sc(NC(=O)C(=O)NCC3CCCO3)c2C(N)=O)CO1 (configuration not stated)	UBC13 polyUb 81 | Casp3 UBC13 ctr inactive | UBC13 confirm 106
Cc1cccn2c(=O)c(C=O)c(N3CCCCCC3)nc12	UBC13 polyUb 55 | Casp3 UBC13 ctr inactive | UBC13 confirm 64
O=C(COC(=O)c1cnccn1)NCCc1ccccc1	none
C=CCNC(=O)NC(=O)CSc1nnc(C(F)(F)F)n1C	UBC13 polyUb 48 | Casp3 UBC13 ctr inactive | UBC13 confirm inactive
COc1ccc2cc3cc(C(=O)Nc4ccccc4N4CCN(C)CC4)oc3nc2c1	UBC13 polyUb 68 | Casp3 UBC13 ctr inactive | UBC13 confirm inactive

Screens as filed in PubChem BioAssay.
